Assay outcomes as filed in PubChem BioAssay.
Only some compounds are listed: those with a hit (about 3.7% of all), similar ones and a draw of the others.
KCNK3 block = human KCNK3 channel inhibitors, primary screen, CHO cells, FluxOR thallium flux, B-score | Potassium channel subfamily K member 3 (Homo sapiens), O14649 | FluxOR fluorescence; hits give low values | B-score at 10 µM | 340,000 compounds, 0.84% hits;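 active means B-score under library mean minus 4 SD, starting fluorescence ratio at most library mean plus 5 SD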;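 further: more negative B-score means stronger inhibition of thallium flux through KCNK3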
KCNQ1 inh = inhibitors of human KCNQ1 channel, primary screen, cell-based, thallium flux, high-throughput | Potassium voltage-gated channel subfamily KQT member 1 (Homo sapiens), P51787 | CHO-K1 KCNQ1, FluxOR thallium flux fluorescence; hits give high values | B-score at 10 µM | 310,000 compounds, 1.3% hits | AID 2642, 2010;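 active means compounds whose thallium flux B-score, printed positive for inhibition, exceeds three library SD while starting fluorescence stays within three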;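 further: channel opened by potassium depolarization with thallium stimulus after 20 min compound exposure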
Kir21 inh = inhibitors of mouse Kir2.1 inward-rectifier potassium channel; Inward rectifier potassium channel 2 (Mus musculus), P35561; 310,000 compounds, 0.85% hits; B-score at 10 µM; HEK293-Kir2.1, FluxOR thallium flux fluorescence; hits give low values;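 active means fluorescence ratio B-score at or below minus 3 SD of library scores, with starting-brightness B-score within 2 SD, cut at about -4.2 in these data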;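 further: channel flux triggered by added potassium and thallium sulfate stimulus; B-score of peak minus minimum fluorescence over baseline after thallium stimulus; more negative B-score means stronger Kir2.1 block with less thallium influx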
hERG protect = hERG rescue from dofetilide block, primary screen, cell-based, CHO-hERG, FluxOR thallium flux, dofetilide IC70 | dofetilide IC70 present | activation (rescue from dofetilide block), less the hit threshold, % at 10 µM | 310,000 compounds, 0.51% hits;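 active means activation above the mean of controls blocked by dofetilide plus 5 SD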;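 further: thallium influx through hERG after potassium depolarization seen as dye fluorescence rise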
KCNQ1 act = potentiators or activators of KCNQ1 channel, primary screen, cell-based, thallium flux, high-throughput. Potassium voltage-gated channel subfamily KQT member 1 (Homo sapiens), P51787. CHO-K1 KCNQ1, thallium flux FluxOR fluorescence; hits give high values. B-score at 10 µM. 310,000 compounds, 0.35% hits;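 active means fluorescence ratio B-score, a plate-corrected score, at least three library SD, with initial intensity B-score within 5 SD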
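assay system = CHO-K1 cells stably expressing KCNQ1 | medium = assay buffer, equal DMSO in all wells | timing = 37 °C overnight plating, 90-min dark dye load, 20-min compound pretreatment | measured by = kinetic FluxOR thallium fluorescence, 10-s 1-Hz baseline, 110-s post-stimulus read | measure = fluorescence change relative to baseline, converted to B score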
KCNK9 block = KCNK9 potassium channel inhibitors, primary screen, HEK293 cells, thallium flux; FluxOR thallium flux fluorescence; hits give low values; AID 488922, 2010; 310,000 compounds, 1.2% hits; Potassium channel subfamily K member 9 (Homo sapiens), Q9NPC2; B-score at 10 µM;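 active means ratio B-score over 3 SD below the library mean, with starting fluorescence within 5 SD of its mean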;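 further: negative B-score means less thallium flux so channel inhibition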
Target sequence (Q9NPC2 whole entry, looked up): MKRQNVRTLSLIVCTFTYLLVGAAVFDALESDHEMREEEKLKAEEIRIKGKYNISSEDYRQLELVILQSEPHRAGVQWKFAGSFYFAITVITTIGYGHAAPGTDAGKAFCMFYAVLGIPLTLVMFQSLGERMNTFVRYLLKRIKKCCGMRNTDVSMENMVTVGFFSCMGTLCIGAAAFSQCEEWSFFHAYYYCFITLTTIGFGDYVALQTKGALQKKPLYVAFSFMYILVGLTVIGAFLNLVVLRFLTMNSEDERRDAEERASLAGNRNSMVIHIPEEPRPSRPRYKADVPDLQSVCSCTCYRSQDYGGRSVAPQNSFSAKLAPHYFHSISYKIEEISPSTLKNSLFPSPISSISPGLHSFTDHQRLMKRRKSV
* hit, by the source's call; i = inactive; . = no result given.

SMILES	KCNK3 block	KCNQ1 inh	Kir21 inh	hERG protect	KCNQ1 act	KCNK9 block
COCCNC(=S)Nc1ccc(Cl)c(Cl)c1	i	6*	0.26	-11	i	i
O=C(O)c1ccc(-c2cccc([N+](=O)[O-])c2)o1	i	i	-0.67	-11	i	i
CCOC(=O)CSc1cc(C(F)(F)F)nc(-c2ccccn2)n1	i	i	2.3	-7	i	i
COc1ccc(CCNc2oc(COc3ccccc3F)nc2C#N)cc1	i	i	-0.38	-13	i	i
C=CCN(c1nc(C)cc(OC)n1)S(=O)(=O)c1ccc(C)cc1	i	i	-0.02	-7	i	i
CCCN(CC1CC1)C(=O)COC(=O)c1[nH]c(C)c(C(=O)OCC)c1C	i	i	0.03	-13	i	i
CC(=O)OCCNc1cc(Sc2nc3ccccc3[nH]2)c2nonc2c1[N+](=O)[O-]	i	7*	-4.5*	-33	i	-8.1*
CN(C)CCNC(C(=O)Nc1cc(Cl)cc(Cl)c1)c1ccccc1 (stereo unspecified)	i	i	-1.1	-3	i	i
CC(C)C[C@@H](C(=O)O)N(Cc1cccc(CN([C@@H](CC(C)C)C(=O)O)S(C)(=O)=O)c1)S(C)(=O)=O	i	i	-0.25	4.7*	i	i
O=C(Cn1ncn2c(cc3sccc32)c1=O)NC1CCCC1	i	i	-0.05	-8	i	i
O=[N+]([O-])c1cccc(S(=O)(=O)N2CN(c3ccc(Br)cc3)c3nc4ccccc4nc32)c1	i	.	.	.	.	.
Cc1ccccc1-n1ncc2c(SCC(=O)NC3CCCC3)ncnc21	i	i	0.53	-4	i	i
CC(=O)N1CCN(c2ccc(NC(=S)NC(=O)c3ccc(C)c([N+](=O)[O-])c3)cc2)CC1	i	i	1.1	1	i	i
CC1Cc2ccccc2C(CCc2ccccc2)=N1 (stereo unspecified)	i	i	-3	-6	i	i
O=C(Sc1n[nH]c(=O)[nH]c1=O)c1ccccc1	i	.	.	.	.	.
Cc1cc(C(=O)NNC(=O)CCCOc2ccccc2)c(C)o1	i	i	-0.76	-18	i	i
CC(C)c1ccc(OCC(=O)NNC(=S)NC(=O)c2ccco2)c(Br)c1	i	i	0.25	-13	47*	i
O=C(NC(=S)N1CCc2ccccc21)c1ccccc1Br	i	i	0.15	52*	45*	i
CC(C)COC(=O)/C(C#N)=C/c1c[nH]c2ccccc12	i	i	0.07	-3	i	-7.3*
O=C(/C(N=Nc1cccc([N+](=O)[O-])c1)=C(/O)c1ccc(Br)cc1)C(F)(F)F	.	9*	-0.89	-16	i	-9.2*
COc1cccc(C(=O)CC(=O)C(=O)Nc2ccc(C)cc2Cl)c1	i	i	-0.01	31*	i	i
CC(=O)N/C(=C\c1ccc(C)o1)C(=O)NCc1ccccc1	i	i	0.51	-6	i	i
COc1ccc(CCNC(=O)CSc2ccc3ccccc3c2)cc1OC	i	i	-6.9*	-7	i	i
CC(=O)Oc1ccc(C(c2ccc(OC(C)=O)cc2)c2ccccn2)cc1	i	i	-4.3*	-5	i	i
CC(=O)N(CC(C)C(=O)O)c1c(I)cc(I)c(N)c1I (stereo unspecified)	i	.	.	.	.	.
SMILES	KCNK3 block	KCNQ1 inh	Kir21 inh	hERG protect	KCNQ1 act	KCNK9 block
COc1ccc(-c2cc(=Nc3ccc(C)cc3)c3ccccc3o2)cc1	i	i	-6.1*	-9	i	i
CCCCN(c1ccccc1)S(=O)(=O)N(C)C	i	i	-5.1*	-9	i	i
COCCOC(=O)/C(=C/c1ccc(OC(=O)c2ccccc2)cc1)C(C)=O	i	i	-14*	-20	13*	i
NC(=O)C(c1ccc(Cl)cc1)c1ncc(C(F)(F)F)cc1Cl (stereo unspecified)	i	i	-0.56	-11	i	i
Cn1cnc([N+](=O)[O-])c1S(=O)(=O)Oc1ccc(Cl)cc1	i	.	.	.	.	.
CCOC(=O)c1nc(Nc2ccccc2)c2ccccc2n1	i	i	2.1	-9	i	i
CS(=O)(=O)N(CC(=O)NCCSCc1ccco1)c1ccc(Cl)cc1	i	i	-1	-10	i	i
CC(NC(=O)C(=O)N1CCCCC1)C(c1cccs1)N1CCN(C)CC1 (stereo unspecified)	i	i	0.87	-1	i	i
CCN(CC)CCCNc1nc2cc(OC)c(OC)cc2c2nc(-c3cccnc3)nn12	i	11*	0.03	-7	i	i
CCC(c1nnnn1C(C)(C)C)N(Cc1cccs1)Cc1cc2cc(C)c(C)cc2n2nnnc12 (stereo unspecified)	.	i	-0.61	-2	i	-14*
CN(c1ccccc1)S(=O)(=O)c1cccc(C(=O)OCC(=O)NCc2ccco2)c1	i	i	-0.85	11*	i	i
CCc1nc(SCC(=O)Nc2cc(C)ccc2OC)c2c(C)c(C)sc2n1	i	i	-2.2	-11	i	-7.7*
Cc1cc(S(=O)(=O)N2CCCCC2)c(C)s1	i	i	1.2	-10	i	i
CCOC(=O)c1cc(CC)sc1NC(=O)Cc1ccsc1	-9*	i	-0.03	-7	i	i
COCCN(CC(=O)Nc1cccc(C)c1C)C(=O)Cc1sc(C)nc1-c1ccc(F)cc1	i	.	.	.	.	.
O=C(NCc1ccccc1F)C1CCCN1C(=O)Nc1ccccc1 (stereo unspecified)	i	i	2.2	-3	i	i
C/C(=N\N(c1ccccc1)c1ccccc1)c1ccc(O)cc1	i	i	-5.1*	-11	i	i
CCCCCCCNC(=O)C1(CC2CC(c3ccc(Cl)cc3)=NO2)CCN(C(=O)OC(C)(C)C)CC1 (stereo unspecified)	i	8*	-0.09	-10	i	i
